Experimental findings from ChEMBL document CHEMBL4680121, “Development of (4-methoxyphenyl)-1H-tetrazol-5-amine regioisomers as a new class of selective antitubercular agents” (Eur J Med Chem, 2020) are described below.

One series concerns Escherichia coli. The series is described as follows: Antibacterial activity against Escherichia coli ATCC 25922 assessed as bacterial growth inhibition measured after 18 hrs by two-fold serial microdilution method. The class given is functional. In short, it runs like this:
(§1)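 Two-fold serial broth microdilution in MH II medium following modified CLSI procedures. Compounds were dissolved in DMSO and diluted in medium to at most 1% solvent, tested from 0.03125 to 512 μg/ml. Final inoculum 10^6 CFU/ml. MIC was taken as the lowest concentration with no visible growth after 18 h at 35 °C.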
For orientation: In broth dilution the organism is exposed to a series of concentrations in liquid medium.

In series [1] the test system is Staphylococcus epidermidis. The series is described as follows: Antibacterial activity against Staphylococcus epidermidis ATCC 35984/RP62A assessed as bacterial growth inhibition measured after 18 hrs by two-fold serial microdilution method. It counts as functional. In short, it runs like this: as §1
Series [2] relates to Staphylococcus epidermidis. Kind of series: Antibacterial activity against Staphylococcus epidermidis ATCC 12228 assessed as bacterial growth inhibition measured after 18 hrs by two-fold serial microdilution method. The class given is functional. In a few lines: as §1
For series [3], the system named is Staphylococcus epidermidis. Kind of series: Antibacterial activity against Staphylococcus epidermidis ATCC 1457 assessed as bacterial growth inhibition measured after 18 hrs by two-fold serial microdilution method. The class given is functional. In short, it runs like this:
as §1

In series [4] the test system is Staphylococcus aureus. The series is described as follows: Antibacterial activity against Staphylococcus aureus ATCC 6538 assessed as bacterial growth inhibition measured after 18 hrs by two-fold serial microdilution method. It counts as functional. In a few lines:
as §1

For series [5], the system named is Staphylococcus aureus. The series is described as follows: Antibacterial activity against Staphylococcus aureus NCTC 4163 assessed as bacterial growth inhibition measured after 18 hrs by two-fold serial microdilution method. The class given is functional. In a few lines:
as §1

The test system of series [6] is Pseudomonas aeruginosa. The series is described as follows: Antibacterial activity against Pseudomonas aeruginosa NCTC 6749 assessed as bacterial growth inhibition measured after 18 hrs by two-fold serial microdilution method. The class given is functional. In short, it runs like this:
as §1

Series [7] concerns Pseudomonas aeruginosa. The series is described as follows: Antibacterial activity against Pseudomonas aeruginosa PAO1 assessed as bacterial growth inhibition measured after 18 hrs by two-fold serial microdilution method. The class given is functional. In a few lines:
as §1

The subject of a further series is Klebsiella pneumoniae. Kind of series: Antibacterial activity against Klebsiella pneumoniae ATCC 10031 assessed as bacterial growth inhibition measured after 18 hrs by two-fold serial microdilution method. It counts as functional. In short, it runs like this:
as §1

Another series relates to Proteus vulgaris. Kind of series: Antibacterial activity against Proteus vulgaris NCTC 4635 assessed as bacterial growth inhibition measured after 18 hrs by two-fold serial microdilution method. It counts as functional. In short, it runs like this:
as §1

Series [8] concerns Mycobacterium tuberculosis. The series is described as follows: Antitubercular activity against Mycobacterium tuberculosis H37Rv ATCC 25618 assessed as inhibition of microbial growth by classical test tube method. The class given is functional. In short, it runs like this:
(§2)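 Classical test-tube serial dilution in Youmans' modified Proskauer–Beck liquid medium with 10% bovine serum. Inoculum came from 14-day-old cultures. Compounds were given as DMSO solutions (stock 10 mg/ml), diluted geometrically in medium to 3.1–100 µg/ml, and incubated at 37 °C. MIC is the minimum concentration inhibiting growth relative to a no-compound control.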

Series [9] relates to Mycobacterium tuberculosis. Kind of series: Antitubercular activity against Mycobacterium tuberculosis Spec.192 assessed as inhibition of microbial growth by classical test tube method. It counts as functional. In a few lines: as §2
Series [10] relates to Mycobacterium intracellulare. The series is described as follows: Antimycobacterial activity against Mycobacterium intracellulare assessed as inhibition of microbial growth incubated for 1 week by MABA method. The class given is functional. The note with it: 168 h, time 1 weeks. In short, it runs like this:
(§3)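 Microplate Alamar Blue assay using two-fold serial microdilution in Middlebrook 7H9 broth with 10% OADC, compounds 0.125–512 µg/ml from DMSO stocks. Inoculum came from fresh LJ culture, was adjusted to McFarland 1 and diluted 1:20. Plates were incubated 1 week at 37 °C, Alamar blue was added and plates were re-incubated 24 h. MIC was the lowest concentration preventing the blue-to-pink change. Each plate carried growth and sterile controls.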

Series [11] deals with Mycobacterium tuberculosis. Kind of series: Antitubercular activity against Mycobacterium tuberculosis H37Rv ATCC 25618 assessed as inhibition of microbial growth incubated for 1 week by MABA method. It counts as functional. The note with it: H37Rv ATCC 25618, 168 h, time 1 weeks. In short, it runs like this: (§4)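 Microplate Alamar Blue assay in Middlebrook 7H9 broth with 10% OADC. Inoculum from fresh LJ culture was adjusted to McFarland 1 and diluted 1:20. DMSO stocks were two-fold serially diluted to final 0.125–512 µg/ml, with growth and sterile controls. Plates ran 1 week at 37 °C, then Alamar blue was added for 24 h. MIC is the lowest concentration preventing the blue-to-pink change.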
For orientation: Resazurin is reduced to fluorescent resorufin, in cell work by metabolically active cells.

Series [12] concerns Mycobacterium tuberculosis. The series is described as follows: Antitubercular activity against Mycobacterium tuberculosis Spec.192 assessed as inhibition of microbial growth incubated for 1 week by MABA method. The class given is functional. The note with it: Mycobacterium tuberculosis, 192, 168 h; time 1 weeks. In short, it runs like this: as §4
For a further series, the system named is Mycobacterium avium. The series is described as follows: Antimycobacterial activity against Mycobacterium avium assessed as inhibition of microbial growth incubated for 1 week by MABA method. It counts as functional. The note with it: 168 h, time 1 weeks. In short, it runs like this:
as §4

The test system of another series is Mycobacterium kansasii. The series is described as follows: Antibacterial activity against Mycobacterium kansasii assessed as inhibition of microbial growth incubated for 1 week by MABA method. The note with it: 168 h, time 1 weeks. The class given is functional. In short, it runs like this:
as §3

In series [13] the test system is Mycobacterium scrofulaceum. The series is described as follows: Antibacterial activity against Mycobacterium scrofulaceum assessed as inhibition of microbial growth incubated for 1 week by MABA method. It counts as functional. The conditions noted are these: 168 h, time 1 weeks. In a few lines: as §3
Series [14] deals with Mycolicibacterium fortuitum. The series is described as follows: Antibacterial activity against Mycobacterium fortuitum assessed as inhibition of microbial growth incubated for 1 week by MABA method. It counts as functional. The note with it: 168 h, time 1 weeks. In a few lines:
as §3

A further series concerns Mycobacterium xenopi. Kind of series: Antibacterial activity against Mycobacterium xenopi assessed as inhibition of microbial growth incubated for 1 week by MABA method. It counts as functional. The note with it: 168 h, time 1 weeks. In a few lines: as §3
In series [15] the test system is V79. The series is described as follows: Cytotoxicity against Chinese Hamster V79 cells assessed as reduction in cell viability measured after 72 hrs by MTT assay. It counts as cell-based. The note with it: Cricetulus griseus, V79, 72 h. In short, it runs like this:
(§5)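 MTT viability assay on cells grown in DMEM with 10% heat-inactivated FBS, penicillin/streptomycin and 20 mM HEPES at 37 °C/5% CO2. Cells were seeded at 1×10^4 per well and allowed to adhere for 24 h, then the medium was refreshed. Compounds were added at 20–140 μM for 72 h at 37 °C, followed by MTT (0.5 mg/mL in serum-free medium) for 4 h. Untreated cells served as control. IC50 is the concentration giving 50% growth inhibition versus control.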
Background: Tetrazolium assays rely on reduction of a dye to a coloured formazan, in cell work by metabolically active cells.

In series [16] the test system is HaCaT. Kind of series: Cytotoxicity against human HaCaT cells assessed as reduction in cell viability measured after 72 hrs by MTT assay. It counts as cell-based. In a few lines: as §5
The test system of series [17] is V79. Kind of series: Cytotoxicity against Chinese Hamster V79 cells assessed as reduction in cell viability at 100 uM measured after 72 hrs by MTT assay. It counts as cell-based, Cricetulus griseus. The note with it: v79, 72 h. In short, it runs like this:
as §5

Series [18] concerns HaCaT. The series is described as follows: Cytotoxicity against human HaCaT cells assessed as reduction in cell viability at 100 uM measured after 72 hrs by MTT assay. The class given is cell-based. In short, it runs like this: as §5
For series [19], the system named is Mycobacterium scrofulaceum. Kind of series: Potency index, ratio of isoniazid MIC to test compound MIC for antibacterial activity against Mycobacterium scrofulaceum assessed as inhibition of microbial growth incubated for 1 week by MABA method. The class given is functional. The conditions noted are these: time 1 weeks.

Each structure is given as a SMILES string. Values after ≈ are worked out from the molar mass of the structure shown.

In general, MIC refers to the smallest concentration in the dilution series that meets the test's criterion for growth inhibition. As to `COc1ccc(NC(=S)Nc2cccc(Cl)c2)cc1`, the minimal inhibitory concentration (MIC) (in the series on Escherichia coli; in [1]; in [2]; in series [3]; in the series with Staphylococcus aureus [4]; with Staphylococcus aureus [5]) was above 256 µg/mL in each case. The MIC is above 256 µg/mL in the series with Pseudomonas aeruginosa [6]; above 256 µg/mL with Pseudomonas aeruginosa [7]; above 256 µg/mL in the series with Klebsiella pneumoniae; above 256 µg/mL with Proteus vulgaris; 100 µg/mL in series [8]; 100 µg/mL in series [9].

For orientation: IC50 means the concentration at which inhibition is half-maximal. With `COc1ccc(Nc2nnnn2-c2cccc(Cl)c2)cc1`, the MIC is 128 µg/mL in [10]; 8 µg/mL in series [11]; 8 µg/mL in [12]; above 256 µg/mL with Escherichia coli; 64 µg/mL in the series with Mycobacterium avium; 512 µg/mL in the series on Mycobacterium kansasii. In addition, the minimal inhibitory concentration (MIC) in [13] is 2 µg/mL; in [14], 512 µg/mL; with Mycobacterium xenopi, 512 µg/mL; in series [1], above 256 µg/mL; in [2], above 256 µg/mL; in series [3] it was above 256 µg/mL. Also, the MIC with Staphylococcus aureus [4], with Staphylococcus aureus [5], in the series with Pseudomonas aeruginosa [6], with Pseudomonas aeruginosa [7], with Klebsiella pneumoniae and in the series with Proteus vulgaris was above 256 µg/mL each time. Further, the IC50 in the series with V79 [15] was determined as 124 µM; in the series with HaCaT [16] it was 103 µM. Further, the Activity result in the series with V79 [17] and with HaCaT [18] was “Non-Toxic” throughout. The Ratio in series [19] stood at 32.

As for `COc1ccc(-n2nnnc2Nc2cccc(F)c2)cc1`, the MIC in series [10] is 64 µg/mL; in [11], 8 µg/mL; in series [12], 8 µg/mL; with Escherichia coli it was above 256 µg/mL; in the series on Mycobacterium avium, 128 µg/mL; in the series on Mycobacterium kansasii, 512 µg/mL. Further, the MIC in series [13] turned out to be 16 µg/mL; in series [14], 256 µg/mL; in the series on Mycobacterium xenopi, 512 µg/mL; in series [1] it was 128 µg/mL (≈ 449 µM); in [2], 32 µg/mL (≈ 112 µM); in series [3], 256 µg/mL (≈ 897 µM). Also, the MIC with Staphylococcus aureus [4] was 64 µg/mL (≈ 224 µM); in the series with Staphylococcus aureus [5] it was 128 µg/mL (≈ 449 µM); in the series on Pseudomonas aeruginosa [6], above 256 µg/mL; with Pseudomonas aeruginosa [7], above 256 µg/mL; with Klebsiella pneumoniae, above 256 µg/mL; in the series on Proteus vulgaris it was above 256 µg/mL. The values for the IC50 with V79 [15] and with HaCaT [16] were 248 µM and 127 µM, respectively. For the same molecule, the Activity entry with V79 [17] and in the series on HaCaT [18] was “Non-Toxic” in each case. Besides, the Ratio in series [19] is on record as 4.

With `COc1ccc(NC(=S)Nc2ccc(Cl)cc2)cc1`, the MIC (with Escherichia coli; in [1]; in series [2]; in series [3]; in the series on Staphylococcus aureus [4]; with Staphylococcus aureus [5]) was above 256 µg/mL in each case. Also, the MIC in the series with Pseudomonas aeruginosa [6] is above 256 µg/mL; with Pseudomonas aeruginosa [7], above 256 µg/mL; in the series with Klebsiella pneumoniae, above 256 µg/mL; in the series with Proteus vulgaris it was above 256 µg/mL; in series [8] it was 50 µg/mL; in [9], 50 µg/mL.

For the molecule `COc1ccc(NC(=S)Nc2cccc(Br)c2)cc1`, the MIC (in the series on Escherichia coli; in series [1]; in [2]; in series [3]; in the series with Staphylococcus aureus [4]; in the series with Staphylococcus aureus [5]) was above 256 µg/mL in each case. Further, the MIC in the series on Pseudomonas aeruginosa [6] was above 256 µg/mL; with Pseudomonas aeruginosa [7], above 256 µg/mL; in the series on Klebsiella pneumoniae, above 256 µg/mL; in the series with Proteus vulgaris, above 256 µg/mL; in [8] it was 50 µg/mL; in series [9], 50 µg/mL.

For the molecule `COc1ccc(NC(=S)Nc2ccccc2Br)cc1`, the MIC (in the series with Escherichia coli; in series [1]; in series [2]; in series [3]; in the series with Staphylococcus aureus [4]; in the series on Staphylococcus aureus [5]) was above 256 µg/mL in each case. Besides, the minimal inhibitory concentration (MIC) in the series on Pseudomonas aeruginosa [6] is above 256 µg/mL; in the series with Pseudomonas aeruginosa [7], above 256 µg/mL; in the series with Klebsiella pneumoniae, above 256 µg/mL; in the series with Proteus vulgaris, above 256 µg/mL; in series [8], 50 µg/mL; in [9], 50 µg/mL.
